Calls of active or inactive are those of the source. The rule behind the calls is not given here.

The nature of data set [1]: Antioxidant activity assessed as trolox equivalent of AAPH-induced peroxyl radical scavenging activity at 1.3 to 13 uM up to 140 mins by ORAC-FL assay. The class given is functional. Summed up: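 ORAC: fluorescein (7.5 nM) decay (ex 485/em 512 nm) followed 140 min at 37 °C. Peroxyl radicals came from 30 mM AAPH in 75 mM phosphate pH 7.4 with 100 µM DTPA, compounds at 1.3-13 µM. Curves normalised to initial fluorescence, and net AUC versus concentration compared with Trolox standard (1.5-24 µM). Three independent determinations, mean ± SD.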

For data set [2], the system named is Plasma. Briefly: Inhibition of AAPH-induced oxidation of human plasma derived LDL assessed as time of delay for initiation of propagation phase by measuring rate of oxygen consumption at 20 uM added before AAPH addition by high-resolution oxygen electrode.
The species named for data set [3] is Mus musculus. Briefly: Antiinflammatory activity in mouse […] cells assessed as reduction in INF-gamma/LPS-induced IL-1beta expression at 5 uM preincubated for 1 hr followed by INF-gamma/LPS addition for 4 hrs by Western blot analysis. The class given is functional, cell-based. Summed up: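 Confluent J774 monolayers preincubated 1 h with compound at 5 µM, then stimulated 4 h at 37 °C, 5% CO₂ with IFN-γ 400 U/mL plus Salmonella enterica LPS 8 µg/mL. Whole-cell lysates resolved by 15% SDS-PAGE and immunoblotted with rabbit anti-IL-1β and Alexa Fluor 680 secondary. Bands quantified by densitometry, with loading checked on paired colloidal-blue gels. Three independent experiments, one-way ANOVA.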
In general terms: A western blot detects proteins with antibodies after separation by electrophoresis.

Data set [4] deals with Plasma. Description: Inhibition of AAPH-induced oxidation of human plasma derived LDL assessed as reversal of rate of oxygen consumption at 20 uM added after beginning of propagation phase by high-resolution oxygen electrode.
For data set [5], the species on record is Mus musculus. Description: Antiatherogenic activity in mouse […] cells assessed as foam cell formation by measuring ox-LDL internalization at 2.5 to 5 uM preincubated for 1 hr followed by ox-LDL Dil addition for 4 hrs by Hoechst 3342-staining based fluorescence assay. In kind it is functional. Summed up: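 J774 murine macrophages in DMEM with 10% FBS at 80% confluence (~2×10⁵ cells/well) preincubated 1 h with compound (0.3-5 µM range in plate-reader format). DiI-labelled Cu²⁺-oxidised LDL (10 µg/mL) then added for 4 h at 37 °C, 5% CO₂. Cells washed, nuclei stained with Hoechst 3342 (10 µg/mL, 10 min). Read-out is DiI (549/565 nm) to Hoechst (352/461 nm) fluorescence ratio.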

Data set [6] in a line: Cytotoxicity in mouse […] cells assessed as change in cell survival at 0.3 to 5 uM after 2 to 24 hrs by MTT assay. The class given is cell-based. Summed up: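 Confluent J774 cells exposed to compounds in DMEM at 37 °C, 5% CO₂ for 2 h and for 24 h. MTT (0.1 mg/mL in DPBS) then added for 3 h at 37 °C. Formazan dissolved in DMSO/glycine buffer pH 10.5 and absorbance read at 560 nm, with vehicle as reference.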

Consider `O=[N+]([O-])/C=C\c1ccccc1`, for which, in data set [1], the Activity was found to be 0.29 equiv. Consider `C/C(=C/c1ccc2c(c1)OCO2)[N+](=O)[O-]`, for which, in data set [1], the Activity amounted to 1.6 equiv.

`CC(=O)Nc1ccc(CC[N+](=O)[O-])cc1`: the Activity in data set [1] stood at 0.26 equiv. Regarding `CC(Cc1ccc(N(C)C)cc1)[N+](=O)[O-]` (stereo unspecified), the Time in the data set with Plasma [2] turned out to be 30 min. In addition, the Activity in data set [1] was 10 equiv. Also, the outcome in the data set listed under Mus musculus [3] was Active. In the data set with Plasma [4], the inhibition entry is “Active”. As to `O=[N+]([O-])/C=C\c1cccs1`, in data set [1], the Activity was determined as 0.43 equiv. In the case of `CN(C)c1ccc(/C=C\[N+](=O)[O-])cc1`, the Time with Plasma [2] was found to be 20 min. Further, the Activity was 4.2 equiv in data set [1] and “Non-Toxic” in data set [6]. Besides, the outcome in the data set listed under Mus musculus [3] was Active. Further, the outcome in the data set filed under Mus musculus [5] was inactive. In addition, the inhibition result with Plasma [4] was “inactive”. Take `O=[N+]([O-])/C=C\c1ccc(Cl)cc1`: the Activity in data set [1] amounted to 0.44 equiv. In the case of `O=[N+]([O-])/C=C\c1ccc(Br)cc1`, the Activity in data set [1] was 0.44 equiv. Regarding `CSc1ccc(CC[N+](=O)[O-])cc1`, the Activity in data set [1] is 2.8 equiv.

Turning to `CC(=O)Nc1ccc(/C=C\[N+](=O)[O-])cc1`, the Activity in data set [1] was determined as 0.63 equiv. In the case of `C/C(=C/c1cccs1)[N+](=O)[O-]`, in data set [1], the Activity was found to be 0.54 equiv. Turning to `C/C(=C/c1ccc(N(C)C)cc1)[N+](=O)[O-]`, the Time with Plasma [2] stood at 20 min. Besides, the Activity was 5.4 equiv in data set [1] and “Non-Toxic” in data set [6]. Further, the result in the data set listed under Mus musculus [3] was Active. Moreover, the outcome in the data set filed under Mus musculus [5] was inactive. The inhibition entry in the data set with Plasma [4] is “inactive”. For the molecule `O=[N+]([O-])/C=C\c1ccc2c(c1)OCO2`, the Activity in data set [1] was found to be 0.72 equiv.

On to `C/C(=C/c1ccc(Cl)cc1)[N+](=O)[O-]`, for which, in data set [1], the Activity worked out at 0.39 equiv. Regarding `C/C(=C/c1ccccc1)[N+](=O)[O-]`, in data set [1], the Activity was determined as 0.37 equiv. As for `CN(C)c1ccc(CC[N+](=O)[O-])cc1`, the Time with Plasma [2] is on record as over 40 min. Besides, the Activity in data set [1] stood at 13 equiv. Also, in the data set listed under Mus musculus [3], the outcome was Active. Moreover, the inhibition result in the data set with Plasma [4] was “Active”. On to `COc1ccc(/C=C\[N+](=O)[O-])cc1`, for which the Activity in data set [1] amounted to 0.46 equiv.

Regarding `CSc1ccc(/C=C\[N+](=O)[O-])cc1`, the Activity in data set [1] was 3.5 equiv.

For the molecule `C/C(=C/c1ccc(Br)cc1)[N+](=O)[O-]`, the Activity in data set [1] was found to be 0.45 equiv. As for `COc1ccc(/C=C(/C)[N+](=O)[O-])cc1`, the Activity in data set [1] is 0.46 equiv.

Values taken from ChEMBL document CHEMBL4261606, “Inhibition of LDL oxidation and inflammasome assembly by nitroaliphatic derivatives. Potential use as anti-inflammatory and anti-atherogenic agents” (Eur J Med Chem, 2018).
